Common to all, as to format: functional
One experiment concerns Klebsiella pneumoniae. As to the kind of experiment: Antibacterial activity against Klebsiella pneumoniae ATCC BAA-1705 after 16 to 18 hrs by CLSI method. The gist of the method:
(§1)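 Broth microdilution MIC per CLSI. A single colony from Mueller-Hinton agar is grown overnight in cation-supplemented Mueller-Hinton broth (37 °C, shaking, 18–24 h). Incubation is 37 °C for 16–18 h. MIC is the lowest concentration with no visible growth. Three independent runs, each in duplicate.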

The test system of a further experiment is Staphylococcus aureus. As to the kind of experiment: Antibacterial activity against Staphylococcus aureus ATCC 29213 after 16 to 18 hrs by CLSI method. In short, it runs like this:
as §1

Experiment [1] relates to Mycobacteroides abscessus. The experiment in a line: Antimycobacterial activity against Mycobacterium abscessus by pesto blue-dye based broth microdilution assay.
The subject of the next experiment is Mycobacteroides chelonae. The experiment in a line: Antimycobacterial activity against Mycobacterium chelonae by pesto blue-dye based broth microdilution assay. In general terms: Dilution methods test growth across graded concentrations, often in twofold steps.
The subject of experiment [2] is Mycolicibacterium fortuitum. The experiment in a line: Antimycobacterial activity against Mycobacterium fortuitum by pesto blue-dye based broth microdilution assay.
The next experiment has as its system Acinetobacter baumannii. The experiment in a line: Antibacterial activity against Acinetobacter baumannii BAA-1605 after 16 to 18 hrs by CLSI method. The gist of the method:
as §1

In a further experiment the test system is Escherichia coli. As to the kind of experiment: Antibacterial activity against Escherichia coli ATCC 25922 after 16 to 18 hrs by CLSI method. The gist of the method:
as §1

A further experiment concerns Pseudomonas aeruginosa. The experiment in a line: Antibacterial activity against Pseudomonas aeruginosa ATCC 27853 after 16 to 18 hrs by CLSI method. The gist of the method:
as §1

For experiment [3], the system named is Mycobacterium tuberculosis. The experiment in a line: Antimycobacterial activity against Mycobacterium tuberculosis H37Rv ATCC 27294 after 7 days by pesto blue-dye based broth microdilution assay. Particulars: H37Rv ATCC 27294, 168 h. The gist of the method: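 Broth microdilution in Middlebrook 7H9 with 10% ADC-Tween-80 (0.2% glycerol, 0.05% Tween-80). Compound is added from 10 mg/mL DMSO stocks as two-fold dilutions, 64–0.5 mg/L. Plates are incubated 7 days at 37 °C and read with PrestoBlue resazurin dye. MIC is the lowest concentration inhibiting visible growth, three replicates in duplicate.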

Converted amounts (≈) assume the structure as drawn. Where a SMILES comes first, the peptide text is derived from it. Bridges are numbered along the chain shown (N, C = ends). [ ]: non-standard residue; d: D form. Dab = NCC[C@H](N)C(=O)O

For `Cc1cc(-n2cc(COc3cccc(-n4c(C)nc5ccccc5c4=O)c3)nn2)cc(C)c1C`, the MIC (with Klebsiella pneumoniae; against Staphylococcus aureus; in experiment [1]; against Mycobacteroides chelonae; in experiment [2]; in the experiment on Acinetobacter baumannii) was over 64 µg/mL each time. Moreover, the MIC (in the experiment on Escherichia coli; with Pseudomonas aeruginosa; in experiment [3]) was over 64 µg/mL in each case.
As for `Cc1cccc2c(=O)n(-c3cccc(OCc4cn(-c5cccc(Cl)c5)nn4)c3)c(/C=C/c3ccc(C#N)cc3)nc12`, the MIC (against Klebsiella pneumoniae; in the experiment on Staphylococcus aureus; in [1]; in the experiment with Mycobacteroides chelonae; in experiment [2]; with Acinetobacter baumannii) was over 64 µg/mL in each case. The MIC (in the experiment with Escherichia coli; against Pseudomonas aeruginosa; in experiment [3]) was over 64 µg/mL each time.
As to `Cc1nc2ccccc2c(=O)n1-c1cccc(-n2cc(-c3ccccc3)nn2)c1`, the MIC (against Klebsiella pneumoniae; in the experiment on Staphylococcus aureus; in experiment [1]; in the experiment on Mycobacteroides chelonae; in [2]; against Acinetobacter baumannii) was over 64 µg/mL throughout. For the same compound, the MIC (with Escherichia coli; against Pseudomonas aeruginosa; in experiment [3]) was over 64 µg/mL throughout.
For `CC(C)C[C@@H]1NC(=O)[C@@H](Cc2ccccc2)NC(=O)[C@H](CCN)NC(=O)[C@@H](NC(=O)[C@H](CCN)NC(=O)[C@@H](N)[C@@H](C)O)CCNC(=O)[C@H]([C@@H](C)O)NC(=O)[C@H](CCN)NC(=O)[C@H](CCN)NC1=O` [POLYMYXIN B NONAPEPTIDE] (H-T[Dab][Dab][Dab][dF]L[Dab][Dab]T; lactam 3-C), the MIC with Acinetobacter baumannii and in the experiment on Escherichia coli was over 128 µg/mL each time.
On to `N#Cc1ccc(/C=C/c2nc3ccccc3c(=O)n2-c2cccc(OCc3cn(-c4cccc(C(=O)O)c4)nn3)c2)cc1`, for which the MIC (in general, the smallest concentration in the dilution series that meets the test's criterion for growth inhibition) against Klebsiella pneumoniae was over 64 µg/mL; in the experiment with Staphylococcus aureus it was 4 µg/mL (≈ 7.06 µM); in [1] it was over 64 µg/mL; with Mycobacteroides chelonae it was over 64 µg/mL; in experiment [2] it was over 64 µg/mL; in the experiment on Acinetobacter baumannii it was over 64 µg/mL. Moreover, the MIC (against Escherichia coli; against Pseudomonas aeruginosa; in experiment [3]) was over 64 µg/mL in each case.
For the compound `Cc1cccc(-n2cc(COc3cccc(-n4c(C)nc5ccccc5c4=O)c3)nn2)c1`, the MIC (in the experiment on Klebsiella pneumoniae; in the experiment on Staphylococcus aureus; in experiment [1]; in the experiment with Mycobacteroides chelonae; in experiment [2]; against Acinetobacter baumannii) was over 64 µg/mL throughout. The MIC (with Escherichia coli; in the experiment with Pseudomonas aeruginosa; in experiment [3]) was over 64 µg/mL in each case.
Turning to `N#Cc1ccc(/C=C/c2nc3ccccc3c(=O)n2-c2cccc(OCc3cn(-c4ccc(C(F)(F)F)cc4)nn3)c2)cc1`, the MIC against Klebsiella pneumoniae was over 64 µg/mL; in the experiment with Staphylococcus aureus, 4 µg/mL (≈ 6.77 µM); in experiment [1] it was over 64 µg/mL; in the experiment with Mycobacteroides chelonae it was over 64 µg/mL; in [2], over 64 µg/mL; in the experiment on Acinetobacter baumannii it was over 64 µg/mL. The minimal inhibitory concentration (MIC) (with Escherichia coli; in the experiment with Pseudomonas aeruginosa; in [3]) was over 64 µg/mL in each case.
In the case of `Cc1nc2ccccc2c(=O)n1-c1cccc(OCc2cn(-c3cccc(O)c3)nn2)c1`, the minimum inhibitory concentration (MIC) (in the experiment with Klebsiella pneumoniae; in the experiment on Staphylococcus aureus; in experiment [1]; against Mycobacteroides chelonae; in [2]; against Acinetobacter baumannii) was over 64 µg/mL throughout. The MIC (in the experiment on Escherichia coli; with Pseudomonas aeruginosa; in [3]) was over 64 µg/mL in each case.
Consider `COc1cc(-n2cc(COc3cccc(-n4c(C)nc5ccccc5c4=O)c3)nn2)cc(OC)c1OC`, for which the MIC (in the experiment on Klebsiella pneumoniae; in the experiment with Staphylococcus aureus; in experiment [1]; against Mycobacteroides chelonae; in experiment [2]; in the experiment with Acinetobacter baumannii) was over 64 µg/mL in each case. In addition, the MIC (against Escherichia coli; against Pseudomonas aeruginosa; in experiment [3]) was over 64 µg/mL throughout.
As to `N#Cc1ccc(/C=C/c2nc3ccccc3c(=O)n2-c2cccc(OCc3cn(Cc4ccc(Br)cc4)nn3)c2)cc1`, the MIC is over 64 µg/mL against Klebsiella pneumoniae; 16 µg/mL (≈ 26 µM) in the experiment on Staphylococcus aureus; over 64 µg/mL in experiment [1]; over 64 µg/mL against Mycobacteroides chelonae; over 64 µg/mL in experiment [2]; over 64 µg/mL in the experiment on Acinetobacter baumannii. For the same compound, the minimal inhibitory concentration (MIC) (against Escherichia coli; in the experiment with Pseudomonas aeruginosa; in experiment [3]) was over 64 µg/mL in each case.
For `Cc1nc2ccccc2c(=O)n1-c1cccc(OCc2cn(-c3cccc(Cl)c3)nn2)c1`, the MIC (against Klebsiella pneumoniae; in the experiment with Staphylococcus aureus; in experiment [1]; in the experiment on Mycobacteroides chelonae; in [2]; with Acinetobacter baumannii) was over 64 µg/mL each time. Moreover, the MIC (with Escherichia coli; against Pseudomonas aeruginosa; in [3]) was over 64 µg/mL each time.
In the case of `Cc1nc2ccccc2c(=O)n1-c1cccc(OCc2cn(-c3ccc(O)cc3)nn2)c1`, the MIC (against Klebsiella pneumoniae; with Staphylococcus aureus; in experiment [1]; in the experiment on Mycobacteroides chelonae; in experiment [2]; against Acinetobacter baumannii) was over 64 µg/mL throughout. Further, the MIC was over 64 µg/mL in the experiment with Escherichia coli, over 64 µg/mL in the experiment with Pseudomonas aeruginosa and 64 µg/mL (≈ 150 µM) in experiment [3].
`Cc1nc2ccccc2c(=O)n1-c1cccc(OCc2cn(-c3ccc(C(=O)O)cc3)nn2)c1`: the MIC (with Klebsiella pneumoniae; in the experiment on Staphylococcus aureus; in experiment [1]; against Mycobacteroides chelonae; in experiment [2]; against Acinetobacter baumannii) was over 64 µg/mL each time. Moreover, the minimum inhibitory concentration (MIC) (against Escherichia coli; in the experiment with Pseudomonas aeruginosa; in experiment [3]) was over 64 µg/mL throughout.
In the case of `N#Cc1ccc(/C=C/c2nc3ccccc3c(=O)n2-c2cccc(-n3cc(-c4ccccc4)nn3)c2)cc1`, the MIC (against Klebsiella pneumoniae; with Staphylococcus aureus; in experiment [1]; in the experiment on Mycobacteroides chelonae; in [2]; in the experiment with Acinetobacter baumannii) was over 64 µg/mL throughout. The minimal inhibitory concentration (MIC) (against Escherichia coli; in the experiment with Pseudomonas aeruginosa; in experiment [3]) was over 64 µg/mL throughout.
Consider `NNC(=O)c1ccncc1` [ISONIAZID], for which inhibition of growth in [3] (MIC) required 0.03 µg/mL (≈ 0.219 µM).
In the case of `N#Cc1ccc(/C=C/c2nc3ccccc3c(=O)n2-c2ccc(OCc3cn(Cc4ccc(Br)cc4)nn3)cc2)cc1`, the MIC (against Klebsiella pneumoniae; in the experiment with Staphylococcus aureus; in experiment [1]; in the experiment with Mycobacteroides chelonae; in experiment [2]; against Acinetobacter baumannii) was over 64 µg/mL in each case. The MIC (against Escherichia coli; in the experiment with Pseudomonas aeruginosa; in experiment [3]) was over 64 µg/mL throughout.
Regarding `Cc1ccc(C)c(OCc2cn(-c3cccc(-n4c(C)nc5ccccc5c4=O)c3)nn2)c1`, the MIC (against Klebsiella pneumoniae; in the experiment on Staphylococcus aureus; in [1]; against Mycobacteroides chelonae; in experiment [2]; with Acinetobacter baumannii) was over 64 µg/mL in each case. Also, the MIC (in the experiment on Escherichia coli; in the experiment with Pseudomonas aeruginosa; in [3]) was over 64 µg/mL throughout.
In the case of `N#Cc1ccc(/C=C/c2nc3ccccc3c(=O)n2-c2cccc(OCc3cn(Cc4cccc(Br)c4)nn3)c2)cc1`, the MIC in the experiment on Klebsiella pneumoniae was over 64 µg/mL; against Staphylococcus aureus, 0.5 µg/mL (≈ 0.812 µM); in [1], over 64 µg/mL; against Mycobacteroides chelonae, over 64 µg/mL; in experiment [2], over 64 µg/mL; in the experiment with Acinetobacter baumannii it was over 64 µg/mL. Further, the MIC (against Escherichia coli; in the experiment on Pseudomonas aeruginosa; in experiment [3]) was over 64 µg/mL throughout.
As to `CCC(C)(C)c1ccc(OCc2cn(-c3cccc(-n4c(C)nc5ccccc5c4=O)c3)nn2)cc1`, the MIC (against Klebsiella pneumoniae; in the experiment on Staphylococcus aureus; in experiment [1]; with Mycobacteroides chelonae; in experiment [2]; with Acinetobacter baumannii) was over 64 µg/mL each time. Besides, the MIC (against Escherichia coli; in the experiment on Pseudomonas aeruginosa; in [3]) was over 64 µg/mL throughout.
For `Cc1cc([N+](=O)[O-])ccc1-n1cc(COc2cccc(-n3c(C)nc4ccccc4c3=O)c2)nn1`, the MIC (in the experiment on Klebsiella pneumoniae; in the experiment on Staphylococcus aureus; in experiment [1]; against Mycobacteroides chelonae; in experiment [2]; with Acinetobacter baumannii) was over 64 µg/mL in each case. For the same compound, the MIC is over 64 µg/mL in the experiment on Escherichia coli, over 64 µg/mL against Pseudomonas aeruginosa and 32 µg/mL (≈ 68.3 µM) in experiment [3].
`Cc1cccc2c(=O)n(-c3cccc(OCc4cn(-c5cccc(Cl)c5)nn4)c3)c(C)nc12`: the minimal inhibitory concentration (MIC) (against Klebsiella pneumoniae; against Staphylococcus aureus; in experiment [1]; against Mycobacteroides chelonae; in [2]; in the experiment on Acinetobacter baumannii) was over 64 µg/mL in each case. The MIC (in the experiment on Escherichia coli; against Pseudomonas aeruginosa; in [3]) was over 64 µg/mL each time.
Regarding `CCC(C)(C)c1ccc(OCc2cn(-c3cccc(-n4c(/C=C/c5ccc(C#N)cc5)nc5ccccc5c4=O)c3)nn2)cc1`, the MIC (with Klebsiella pneumoniae; in the experiment with Staphylococcus aureus; in experiment [1]; against Mycobacteroides chelonae; in experiment [2]; against Acinetobacter baumannii) was over 64 µg/mL each time. Further, the MIC against Escherichia coli and with Pseudomonas aeruginosa was over 64 µg/mL each time.

Source of the values: ChEMBL document CHEMBL4261585, “Synthesis of 1,2,3-triazole linked 4(3H)-Quinazolinones as potent antibacterial agents against multidrug-resistant Staphylococcus aureus” (Eur J Med Chem, 2018).
